Source: ChEMBL document CHEMBL1155942, “Synthesis and evaluation in vitro and in vivo of a 11C-labeled cyclooxygenase-2 (COX-2) inhibitor” (Bioorg Med Chem, 2008)

What was measured:
[1] = Metabolic stability in human HT29 cells bearing mouse plasma at 20 MBq, iv after 1 min; format: ADME, organism-based, HT-29; conditions: read-out: Stability
How it was run: (§1)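 After iv radiotracer, arterial blood was drawn through a femoral artery catheter. Plasma was separated by centrifugation (3 min, 11,000g). Proteins were precipitated with ice-cold methanol (1.5 parts per part plasma) and centrifuged again. Supernatants were analysed by HPLC for the fraction of intact radiotracer over time.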

[2] = test system: Kidney; assay: Biodistribution in Wistar rat kidney at ~20 MBq, iv after 60 mins; format: ADME, organism-based; conditions: in vivo, 1 h
How it was run: (§2)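 Male Wistar rats, housed under standard conditions. Each received about 20 MBq of radiotracer iv in 0.5 mL saline with 10% ethanol. Animals were killed at 5 or 60 min post injection, and organs were excised and weighed. Activity was gamma-counted, decay-corrected and calibrated against injected-tracer aliquots, then expressed as %ID/g. Mean ± SD, four animals per time point.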

[3] = test system: Lung; assay: Biodistribution in Wistar rat lung at ~20 MBq, iv after 60 mins; format: ADME, organism-based; conditions: in vivo, 1 h; how it was run: as §2
[4] = test system: Harderian gland; assay: Biodistribution in Wistar rat harderian gland at ~20 MBq, iv after 5 mins; format: ADME, organism-based; conditions: in vivo; how it was run: as §2
[5] = test system: Spleen; assay: Biodistribution in Wistar rat spleen at ~20 MBq, iv after 5 mins; format: ADME, organism-based; conditions: in vivo; how it was run: as §2
[6] = test system: Thymus; assay: Biodistribution in Wistar rat thymus at ~20 MBq, iv after 60 mins; format: ADME, organism-based; conditions: in vivo, 1 h; how it was run: as §2
[7] = Metabolic stability in human HT29 cells bearing mouse plasma at 20 MBq, iv after 30 mins; format: ADME, organism-based, HT-29; conditions: read-out: Stability; how it was run: as §1
[8] = Metabolic stability in human HT29 cells bearing mouse plasma at 20 MBq, iv after 5 mins; format: ADME, organism-based, HT-29; conditions: read-out: Stability; how it was run: as §1
[9] = test system: Muscle tissue; assay: Biodistribution in Wistar rat muscle at ~20 MBq, iv after 60 mins; format: ADME, organism-based; conditions: in vivo, 1 h; how it was run: as §2
[10] = test system: Femur; assay: Biodistribution in Wistar rat femur at ~20 MBq, iv after 60 mins; format: ADME, organism-based; conditions: in vivo, 1 h; how it was run: as §2
[11] = test system: Muscle tissue; assay: Biodistribution in Wistar rat muscle at ~20 MBq, iv after 5 mins; format: ADME, organism-based; conditions: in vivo; how it was run: as §2
[12] = test system: Brain; assay: Biodistribution in Wistar rat brain at ~20 MBq, iv after 5 mins; format: ADME, organism-based; conditions: in vivo; how it was run: as §2
[13] = test system: Liver; assay: Biodistribution in Wistar rat liver at ~20 MBq, iv after 5 mins; format: ADME, organism-based; conditions: in vivo; how it was run: as §2
[14] = Metabolic stability in Wistar rat plasma at 30 MBq, iv after 1 min; format: ADME, organism-based; conditions: read-out: Stability; how it was run: as §1
[15] = test system: Brain; assay: Biodistribution in Wistar rat brain at ~20 MBq, iv after 60 mins; format: ADME, organism-based; conditions: in vivo, 1 h; how it was run: as §2
[16] = Metabolic stability in Wistar rat plasma at 30 MBq, iv after 60 mins; format: ADME, organism-based; conditions: read-out: Stability; how it was run: as §1
[17] = test system: Heart; assay: Biodistribution in Wistar rat heart at ~20 MBq, iv after 60 mins; format: ADME, organism-based; conditions: in vivo, 1 h; how it was run: as §2
[18] = Metabolic stability in human HT29 cells bearing mouse plasma at 20 MBq, iv after 60 mins; format: ADME, organism-based, HT-29; conditions: read-out: Stability; how it was run: as §1
[19] = test system: Harderian gland; assay: Biodistribution in Wistar rat harderian gland at ~20 MBq, iv after 60 mins; format: ADME, organism-based; conditions: in vivo, 1 h; how it was run: as §2
[20] = Biodistribution in Wistar rat white adipose tissue at ~20 MBq, iv after 5 mins; format: ADME, organism-based; conditions: in vivo; how it was run: as §2
[21] = Biodistribution in Wistar rat white adipose tissue at ~20 MBq, iv after 60 mins; format: ADME, organism-based; conditions: in vivo, 1 h; how it was run: as §2
[22] = test system: Lung; assay: Biodistribution in Wistar rat lung at ~20 MBq, iv after 5 mins; format: ADME, organism-based; conditions: in vivo; how it was run: as §2
[23] = test system: Testes; assay: Biodistribution in Wistar rat testes at ~20 MBq, iv after 60 mins; format: ADME, organism-based, Testis; conditions: in vivo, 1 h; how it was run: as §2
[24] = test system: Kidney; assay: Biodistribution in Wistar rat kidney at ~20 MBq, iv after 5 mins; format: ADME, organism-based; conditions: in vivo; how it was run: as §2
[25] = test system: Adrenal; assay: Biodistribution in Wistar rat adrenal at ~20 MBq, iv after 5 mins; format: ADME, organism-based, Adrenal tissue; conditions: in vivo; how it was run: as §2
[26] = test system: Pancreas; assay: Biodistribution in Wistar rat pancreas at ~20 MBq, iv after 60 mins; format: ADME, organism-based; conditions: in vivo, 1 h; how it was run: as §2
[27] = test system: Testes; assay: Biodistribution in Wistar rat testes at ~20 MBq, iv after 5 mins; format: ADME, organism-based, Testis; conditions: in vivo; how it was run: as §2
[28] = test system: Blood; assay: Biodistribution in Wistar rat blood at ~20 MBq, iv after 5 mins; format: ADME, organism-based; conditions: in vivo; how it was run: as §2
[29] = test system: Blood; assay: Biodistribution in Wistar rat blood at ~20 MBq, iv after 60 mins; format: ADME, organism-based; conditions: in vivo, 1 h; how it was run: as §2
[30] = Metabolic stability in human HT29 cells bearing mouse plasma at 20 MBq, iv after 10 mins; format: ADME, organism-based, HT-29; conditions: read-out: Stability; how it was run: as §1
[31] = test system: Spleen; assay: Biodistribution in Wistar rat spleen at ~20 MBq, iv after 60 mins; format: ADME, organism-based; conditions: in vivo, 1 h; how it was run: as §2
[32] = test system: Thymus; assay: Biodistribution in Wistar rat thymus at ~20 MBq, iv after 5 mins; format: ADME, organism-based; conditions: in vivo; how it was run: as §2
[33] = test system: Liver; assay: Biodistribution in Wistar rat liver at ~20 MBq, iv after 60 mins; format: ADME, organism-based; conditions: in vivo, 1 h; how it was run: as §2
[34] = Biodistribution in Wistar rat brown adipose tissue at ~20 MBq, iv after 60 mins; format: ADME, organism-based; conditions: in vivo, 1 h; how it was run: as §2
[35] = Metabolic stability in Wistar rat plasma at 30 MBq, iv after 20 mins; format: ADME, organism-based; conditions: read-out: Stability; how it was run: as §1
[36] = Metabolic stability in Wistar rat plasma at 30 MBq, iv after 10 mins; format: ADME, organism-based; conditions: read-out: Stability; how it was run: as §1
[37] = test system: Pancreas; assay: Biodistribution in Wistar rat pancreas at ~20 MBq, iv after 5 mins; format: ADME, organism-based; conditions: in vivo; how it was run: as §2
[38] = test system: Femur; assay: Biodistribution in Wistar rat femur at ~20 MBq, iv after 5 mins; format: ADME, organism-based; conditions: in vivo; how it was run: as §2
[39] = Metabolic stability in Wistar rat plasma at 30 MBq, iv after 30 mins; format: ADME, organism-based; conditions: read-out: Stability; how it was run: as §1
[40] = Metabolic stability in human HT29 cells bearing mouse plasma at 20 MBq, iv after 20 mins; format: ADME, organism-based, HT-29; conditions: read-out: Stability; how it was run: as §1
[41] = test system: Heart; assay: Biodistribution in Wistar rat heart at ~20 MBq, iv after 5 mins; format: ADME, organism-based; conditions: in vivo; how it was run: as §2
[42] = test system: Adrenal; assay: Biodistribution in Wistar rat adrenal at ~20 MBq, iv after 60 mins; format: ADME, organism-based, Adrenal tissue; conditions: in vivo, 1 h; how it was run: as §2
[43] = Metabolic stability in Wistar rat plasma at 30 MBq, iv after 5 mins; format: ADME, organism-based; conditions: read-out: Stability; how it was run: as §1
[44] = Biodistribution in Wistar rat brown adipose tissue at ~20 MBq, iv after 5 mins; format: ADME, organism-based; conditions: in vivo; how it was run: as §2

remaining at 1 min [1]: 95%
Drug uptake [2]: 0.26 % ID/g
Drug uptake [3]: 0.19 % ID/g
Drug uptake [4]: 1.06 % ID/g
Drug uptake [5]: 0.32 % ID/g
Drug uptake [6]: 0.2 % ID/g
remaining at 0.5 h [7]: 5%
remaining at 5 min [8]: 40%
Drug uptake [9]: 0.11 % ID/g
Drug uptake [10]: 0.19 % ID/g
Drug uptake [11]: 0.32 % ID/g
Drug uptake [12]: 0.59 % ID/g
Drug uptake [13]: 1.35 % ID/g
remaining at 1 min [14]: 97%
Drug uptake [15]: 0.11 % ID/g
remaining at 1 h [16]: 18%
Drug uptake [17]: 0.16 % ID/g
remaining at 1 h [18]: 2%
Drug uptake [19]: 0.42 % ID/g
Drug uptake [20]: 0.53 % ID/g
Drug uptake [21]: 0.52 % ID/g
Drug uptake [22]: 0.59 % ID/g
Drug uptake [23]: 0.09 % ID/g
Drug uptake [24]: 0.62 % ID/g
Drug uptake [25]: 1.33 % ID/g
Drug uptake [26]: 0.52 % ID/g
Drug uptake [27]: 0.2 % ID/g
Drug uptake [28]: 0.23 % ID/g
Drug uptake [29]: 0.18 % ID/g
remaining at 10 min [30]: 17%
Drug uptake [31]: 0.21 % ID/g
Drug uptake [32]: 0.64 % ID/g
Drug uptake [33]: 0.76 % ID/g
Drug uptake [34]: 0.67 % ID/g
remaining at 20 min [35]: 26%
remaining at 10 min [36]: 35%
Drug uptake [37]: 0.78 % ID/g
Drug uptake [38]: 0.34 % ID/g
remaining at 0.5 h [39]: 22%
remaining at 20 min [40]: 8%
Drug uptake [41]: 0.5 % ID/g
Drug uptake [42]: 0.57 % ID/g
remaining at 5 min [43]: 57%
Drug uptake [44]: 1.89 % ID/g
Compound: CS(=O)(=O)c1ccc(C2=C(c3ccc(O[11CH3])cc3)CCC2)cc1
